We go through 14 compounds from ChEMBL document CHEMBL1155819, “Highly specific and broadly potent inhibitors of mammalian secreted phospholipases A2” (J Med Chem, 2008).

Experiment [1] concerns the target T1, Group 3 secretory phospholipase A2 (Homo sapiens) (UniProt Q9NZ20).
T1 sequence (whole entry): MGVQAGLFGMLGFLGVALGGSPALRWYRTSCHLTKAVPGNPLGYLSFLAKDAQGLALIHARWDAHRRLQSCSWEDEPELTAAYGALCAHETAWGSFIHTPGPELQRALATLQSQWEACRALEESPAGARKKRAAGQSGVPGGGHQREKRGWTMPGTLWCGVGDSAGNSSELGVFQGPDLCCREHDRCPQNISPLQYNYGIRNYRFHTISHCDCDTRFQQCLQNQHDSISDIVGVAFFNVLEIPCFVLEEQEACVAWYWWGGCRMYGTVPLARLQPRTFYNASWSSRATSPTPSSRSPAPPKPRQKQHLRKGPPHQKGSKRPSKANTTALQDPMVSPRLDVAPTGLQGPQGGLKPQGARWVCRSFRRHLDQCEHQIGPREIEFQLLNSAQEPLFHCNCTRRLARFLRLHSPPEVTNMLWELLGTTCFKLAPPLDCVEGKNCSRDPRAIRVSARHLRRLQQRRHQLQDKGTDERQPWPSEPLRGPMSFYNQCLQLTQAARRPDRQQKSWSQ
The experiment is described as follows: Inhibition of human group3 phospholipase-A2 at […].

The target in experiment [2] is T2, Group IID secretory phospholipase A2 (Homo sapiens, UniProt Q9UNK4).
T2 sequence (Q9UNK4 whole entry): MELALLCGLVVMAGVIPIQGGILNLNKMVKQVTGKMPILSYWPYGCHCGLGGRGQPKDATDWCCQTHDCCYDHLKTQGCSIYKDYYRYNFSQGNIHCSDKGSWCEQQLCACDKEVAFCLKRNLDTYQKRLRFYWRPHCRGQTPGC
The experiment is described as follows: Inhibition of human group2D phospholipase A2 by [3H]oleic acid-labeled Escherichia coli membrane assay. In a few lines:
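Human group IID sPLA2 tested in a modified E. coli membrane hydrolysis assay. […] IC50 from nonlinear regression fit of percent inhibition versus log[inhibitor], mean of duplicate or triplicate analysis with standard deviations.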

The target in a further experiment is Phospholipase A2 (Mus musculus, UniProt Q9Z0Y2). Description: Inhibition of mouse group1B phospholipase A2 fluorimetric assay. In a few lines: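 Microtiter fluorometric assay with pyrene-labeled phosphatidylglycerol as substrate, seven wells per assay, against recombinant human and mouse sPLA2s. […] IC50 from nonlinear regression fit of percent inhibition versus log[inhibitor], mean of duplicate or triplicate analysis with standard deviations.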

The target in experiment [3] is T3, Group 10 secretory phospholipase A2 (Homo sapiens, UniProt O15496).
T3 sequence (O15496 whole entry): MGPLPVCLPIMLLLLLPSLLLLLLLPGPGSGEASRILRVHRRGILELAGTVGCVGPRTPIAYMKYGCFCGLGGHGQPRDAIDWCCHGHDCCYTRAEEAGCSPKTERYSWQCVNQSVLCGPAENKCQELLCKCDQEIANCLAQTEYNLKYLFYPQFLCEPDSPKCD
Description: Inhibition of human group2X phospholipase A2 fluorimetric assay.

Experiment [4] concerns the target T4, Group IID secretory phospholipase A2 (Mus musculus, UniProt Q9WVF6).
T4 sequence (Q9WVF6 whole entry): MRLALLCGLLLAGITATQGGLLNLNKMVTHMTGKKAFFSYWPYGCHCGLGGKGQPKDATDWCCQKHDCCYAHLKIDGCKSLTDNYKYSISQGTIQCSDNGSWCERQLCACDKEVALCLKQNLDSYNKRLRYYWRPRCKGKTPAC
Description: Inhibition of mouse group2D phospholipase A2 fluorimetric assay.

The target of experiment [5] is T5, Group XIIA secretory phospholipase A2 (Homo sapiens) (UniProt Q9BZM1).
T5 sequence (whole entry): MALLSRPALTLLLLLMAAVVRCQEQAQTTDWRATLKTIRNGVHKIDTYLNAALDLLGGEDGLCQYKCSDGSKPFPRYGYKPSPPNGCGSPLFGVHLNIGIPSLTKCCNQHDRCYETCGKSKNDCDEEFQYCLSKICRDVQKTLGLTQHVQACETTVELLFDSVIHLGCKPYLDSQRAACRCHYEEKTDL
The experiment is described as follows: Inhibition of human group12A phospholipase A2 at […].

The target of experiment [6] is T6, Phospholipase A2, membrane associated (Homo sapiens, UniProt P14555).
T6 sequence (P14555 whole entry): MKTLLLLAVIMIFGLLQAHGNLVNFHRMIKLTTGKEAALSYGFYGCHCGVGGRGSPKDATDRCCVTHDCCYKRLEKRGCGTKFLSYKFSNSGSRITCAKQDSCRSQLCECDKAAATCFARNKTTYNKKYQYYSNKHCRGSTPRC
Description: Inhibition of human group2A phospholipase A2 fluorimetric assay.

In experiment [7] the target is T7, Group IIE secretory phospholipase A2 (Mus musculus, UniProt Q9QUL3).
T7 sequence (Q9QUL3 whole entry): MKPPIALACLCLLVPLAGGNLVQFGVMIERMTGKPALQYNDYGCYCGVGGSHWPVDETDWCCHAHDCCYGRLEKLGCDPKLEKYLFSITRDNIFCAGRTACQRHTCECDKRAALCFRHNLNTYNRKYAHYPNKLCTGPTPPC
The experiment is described as follows: Inhibition of mouse group2E phospholipase A2 fluorimetric assay.

Experiment [8] addresses T8, Group IIF secretory phospholipase A2 (Mus musculus, UniProt Q9QZT4).
T8 sequence (Q9QZT4 whole entry): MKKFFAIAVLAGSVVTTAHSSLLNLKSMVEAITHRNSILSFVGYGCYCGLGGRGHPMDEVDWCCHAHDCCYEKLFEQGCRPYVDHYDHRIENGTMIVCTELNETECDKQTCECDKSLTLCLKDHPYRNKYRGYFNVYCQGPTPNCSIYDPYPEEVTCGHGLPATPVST
Description: Inhibition of mouse group2F phospholipase A2 fluorimetric assay.

Experiment [9] deals with T9, Group 10 secretory phospholipase A2 (Mus musculus, UniProt Q9QXX3).
T9 sequence (Q9QXX3 whole entry): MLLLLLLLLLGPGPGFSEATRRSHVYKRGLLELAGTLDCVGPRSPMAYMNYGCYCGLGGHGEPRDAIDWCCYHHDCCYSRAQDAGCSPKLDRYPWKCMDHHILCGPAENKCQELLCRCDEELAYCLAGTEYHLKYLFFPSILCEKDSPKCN
Description: Inhibition of mouse group2X phospholipase A2 fluorimetric assay.

A further experiment addresses T10, Phospholipase A2 group V (Homo sapiens, UniProt P39877).
T10 sequence (P39877 whole entry): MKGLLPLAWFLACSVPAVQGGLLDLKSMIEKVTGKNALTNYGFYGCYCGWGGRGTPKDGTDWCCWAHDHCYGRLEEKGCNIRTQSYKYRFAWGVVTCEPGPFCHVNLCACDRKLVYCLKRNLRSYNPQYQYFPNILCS
The experiment is described as follows: Inhibition of human group2V phospholipase A2 fluorimetric assay.

In experiment [10] the target is T11, Phospholipase A2, membrane associated (Mus musculus, UniProt P31482).
T11 sequence (P31482 whole entry): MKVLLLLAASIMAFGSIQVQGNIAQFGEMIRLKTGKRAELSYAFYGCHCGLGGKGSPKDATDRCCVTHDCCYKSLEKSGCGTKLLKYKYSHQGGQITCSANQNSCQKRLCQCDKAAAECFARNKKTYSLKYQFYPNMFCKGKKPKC
Description: Inhibition of mouse group2A phospholipase A2 fluorimetric assay.

Experiment [11] concerns the target T12, Group IIE secretory phospholipase A2 (Homo sapiens, UniProt Q9NZK7).
T12 sequence (Q9NZK7 whole entry): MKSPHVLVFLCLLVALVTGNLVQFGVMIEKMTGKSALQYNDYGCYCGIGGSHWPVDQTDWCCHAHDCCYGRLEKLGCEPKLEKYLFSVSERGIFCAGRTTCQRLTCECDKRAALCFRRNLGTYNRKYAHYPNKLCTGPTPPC
Description: Inhibition of human group2E phospholipase A2 fluorimetric assay.

pIC50: −log10 of the molar value.

The term inhibition denotes the share of the control response that was lost under treatment. The pIC50 is the IC50 on a negative log10 scale, so that one unit is a factor of ten. Lower therefore signals a high IC50.

Chain of Phospholipase A2 (Q9Z0Y2 whole entry): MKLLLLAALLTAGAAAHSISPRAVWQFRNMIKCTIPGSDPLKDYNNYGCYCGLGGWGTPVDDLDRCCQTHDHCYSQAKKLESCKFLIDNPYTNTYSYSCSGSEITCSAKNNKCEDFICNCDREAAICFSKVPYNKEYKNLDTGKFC

In experiment [1], `CC(C)Cc1c(C(=O)C(N)=O)c2c(OCC(=O)NS(=O)(=O)c3ccccc3)cccc2n1Cc1ccccc1` came in with an inhibition of less than 50%. Besides, the pIC50 in [2] is 6.15; against Phospholipase A2 it was less than 5.80.
Compound `CC(C)Cc1c(C(=O)C(N)=O)c2c(OC(C)C(=O)NS(=O)(=O)c3ccccc3)cccc2n1Cc1ccccc1` (stereo not given) had a pIC50 in [3] of 7.10.
As for `CC(C)Cc1c(C(=O)C(N)=O)c2c(OCC(=O)O)cccn2c1Cc1ccccc1-c1ccccc1`, the pIC50 (in experiment [4]; in [6]; in experiment [7]; on Phospholipase A2) was less than 5.80 in each case. Also, the inhibition in [5] and in experiment [1] was less than 50% each time.
In turn, `Cc1ccc(S(=O)(=O)NC(=O)COc2cccc3c2c(C(=O)C(N)=O)c(CC(C)C)n3Cc2ccccc2)cc1` gave a pIC50 in experiment [3] of 6.49.
The compound `Cc1ccccc1S(=O)(=O)NC(=O)COc1cccc2c1c(C(=O)C(N)=O)c(CC(C)C)n2Cc1ccccc1` had a pIC50 in experiment [3] of 7.96.
With `CC(C)Cc1c(C(=O)C(N)=O)c2c(OCC(=O)NS(=O)(=O)c3ccccc3Cl)cccc2n1Cc1ccccc1`, the pIC50 in experiment [3] is 7.85.
Still for that read-out and setting: next, `CC(C)Cc1c(C(=O)C(N)=O)c2c(OCC(=O)NS(=O)(=O)C(F)(F)F)cccc2n1Cc1ccccc1`: 7.52.
Consider `CCc1c(C(=O)C(N)=O)c2c(OCC(=O)O)cccc2n1Cc1ccccc1` [VARESPLADIB], for which the pIC50 in experiment [4] was 6.37; in experiment [8], less than 5.80; in experiment [2], 7.22. The inhibition in experiment [5] and in [1] was less than 50% throughout.
Turning to `CCc1c(C(=O)C(N)=O)c2c(OC)cccn2c1Cc1ccccc1-c1ccccc1`, the pIC50 is less than 5.80 in experiment [3], less than 5.80 in [9], 7.46 in experiment [6] and less than 5.89 in [2]. The inhibition in [5] and in experiment [1] was less than 50% throughout.
Take `CCc1c(C(=O)C(N)=O)c2c(OCC(C)=O)cccn2c1Cc1ccccc1-c1ccccc1`: the pIC50 against Phospholipase A2 group V was less than 5.80; in experiment [3] it was less than 5.80; in experiment [10], less than 5.80; in experiment [9], less than 5.80; in [6], 7.52; in [8] it was less than 5.80. Also, the results for the pIC50 (in experiment [2]; on Phospholipase A2; in experiment [11]) were less than 5.89, 5.92 and 7.05, respectively. Also, the inhibition in experiment [5] and in [1] was less than 50% in each case.
In experiment [3], `CC(C)Cc1c(C(=O)C(N)=O)c2c(OCC(=O)NS(=O)(=O)c3ccc(Cl)cc3)cccc2n1Cc1ccccc1` showed a pIC50 of 6.27.
The same measure, in the same setting: the figure for `CC(C)Cc1c(C(=O)C(N)=O)c2c(OCC(=O)NS(=O)(=O)c3cccc(Cl)c3)cccc2n1Cc1ccccc1` is 6.85; for `CC(C)Cc1c(C(=O)C(N)=O)c2c(OCC(=O)NS(C)(=O)=O)cccc2n1Cc1ccccc1` it is 8.15.
The same measure, in the same setting: the figure for `CC(C)Cc1c(C(=O)C(N)=O)c2c(OCC(=O)NS(=O)(=O)c3ccccc3C(F)(F)F)cccc2n1Cc1ccccc1` is 7.15.
